The source made the active and inactive calls. The rule behind the calls is not given here.
Key:
[1] = system: Voltage-gated calcium channel; assay: Inhibition of KCl-induced cytosolic voltage gated calcium channel opening in human SH-SY5Y cells at 10 uM by Fluo-4 AM dye based fluorescence assay relative to control; type: cell-based
Outline: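 SH-SY5Y cells were loaded with Fluo-4/AM (10 µM) in Krebs-HEPES and preincubated with compound at 10 µM. They were then depolarized with 70 mM K+, and fluorescence (ex 485/em 520 nm) was monitored in real time. ΔF = (Fx−F0)/(Fmax−Fmin), using Triton X-100 for Fmax and MnCl2 for Fmin. Values are % blockade (100−ΔF) against vehicle (DMSO 0.1%), with ≥4 independent experiments in triplicate.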

[2] = molecular target: T1, Serine/threonine-protein phosphatase 2A 55 kDa regulatory subunit B alpha isoform (Homo sapiens) (UniProt P63151); assay: (§1) Reversal of okadaic acid mediated PP2A PR55alpha B regulatory subunit inactivation in human SH-SY5Y cells at 0.1 uM preincubated for 24 hrs followed by cotreatment with PPA2 inhibitor okadaic acid for 18 hrs measured over 30 mins by pNPP based spectrophotometric analysis; type: cell-based
T1 sequence (whole entry): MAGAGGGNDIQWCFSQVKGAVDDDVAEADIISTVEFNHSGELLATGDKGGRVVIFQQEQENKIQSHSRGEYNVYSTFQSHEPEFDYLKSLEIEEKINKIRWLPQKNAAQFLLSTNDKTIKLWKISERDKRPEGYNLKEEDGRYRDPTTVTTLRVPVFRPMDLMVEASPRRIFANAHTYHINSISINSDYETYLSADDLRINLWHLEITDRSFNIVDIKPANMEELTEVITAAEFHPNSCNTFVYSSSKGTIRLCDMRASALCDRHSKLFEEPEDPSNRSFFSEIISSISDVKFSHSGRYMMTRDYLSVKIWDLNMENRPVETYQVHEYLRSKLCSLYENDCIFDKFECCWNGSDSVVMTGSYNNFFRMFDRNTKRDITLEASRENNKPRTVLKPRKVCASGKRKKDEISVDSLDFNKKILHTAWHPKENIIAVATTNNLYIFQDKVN
Outline: (§2)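 SH-SY5Y cells were preincubated with compound for 24 h, then exposed for 18 h to okadaic acid 15 nM plus compound in fresh MEM/F12 with 1% FBS. Phosphatase activity was measured by pNPP dephosphorylation for 30 min at 37 °C, reading p-nitrophenolate at 405 nm. Values were normalized to cells not exposed to OA; at least three independent experiments.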

SH-SY5Y [3] = assay: Cytotoxicity against human SH-SY5Y cells assessed as cell viability at 3 uM incubated for 48 hrs by MTT assay
[4] = molecular target: Voltage-gated calcium channel; assay: Inhibition of KCl-induced cytosolic voltage gated calcium channel opening in human SH-SY5Y cells by Fluo-4 AM dye based fluorescence assay; type: cell-based
Outline: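 Fluo-4/AM-loaded (10 µM) SH-SY5Y cells in Krebs-HEPES received compound at several concentrations before 70 mM K+ depolarization, with readings at ex 485/em 520 nm. ΔF was normalized to vehicle (DMSO 0.1%) cultures. IC50 is the concentration halving ΔF, from a variable-slope non-linear regression of log concentration vs normalized response. Three experiments in triplicate.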

[5] = molecular target: Glutamate NMDA receptor (Rattus norvegicus) (UniProt P35439+Q00959+Q00960+Q00961+Q62645+Q8VHN2+Q9R1M7); assay: Inhibition of NMDA receptor in rat cortical embryonic neurons assessed as reduction in NMDA-induced cytosolic calcium level at 10 uM by Fluo-4 AM dye based fluorescence assay relative to control
Outline: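 Cortical neurons came from E18 rat embryos (two pregnant rats). They were loaded with Fluo-4/AM (3 µM) in Krebs-HEPES, incubated with compound at 10 µM, then stimulated with NMDA 10 µM, and fluorescence was read at ex 485/em 520 nm. Normalized ΔF is reported as % blockade against vehicle (DMSO 0.1%), with ≥4 independent experiments in triplicate.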

SH-SY5Y [6] = assay: Neuroprotective activity against okadaic acid-induced cell death in human SH-SY5Y cells assessed as cell viability at 0.1 uM preincubated for 24 hrs followed by cotreatment with PPA2 inhibitor okadaic acid measured after 20 hrs by MTT assay (reference value: 50.1 +/- 0.2%); type: functional; conditions: read-out: Activity
SH-SY5Y [7] = assay: Cytotoxicity against human SH-SY5Y cells assessed as cell viability at 10 uM incubated for 48 hrs by MTT assay
[8] = molecular target: T1, Serine/threonine-protein phosphatase 2A 55 kDa regulatory subunit B alpha isoform (Homo sapiens); assay: as §1, with “cells assessed as residual activity” for “cells”, “analysis relative to control” for “analysis”; type: cell-based; outline: as §2

Row | SMILES | inhibition (INH) [1] | Activity [2] | Activity (SH-SY5Y [3]) | IC50 [4] | inhibition [5] | viability at 0.1 µM (SH-SY5Y [6]) | Activity (SH-SY5Y [7]) | Activity [8]
1 | Cc1ccc2c(c1)c(CN1CCCCC1)cn2Cc1cccc(Cl)c1 | 97% | Active | Non-Toxic | 2.2 µM | 37% | 67% | Toxic | –
2 | Cc1ccc(Cn2cc(CN3CCCCC3)c3cc(C)ccc32)cc1 | 94% | Active | Non-Toxic | 3.6 µM | 32% | 67% | – | –
3 | COC(=O)C1=C(C)NC(C)=C(C(=O)OC)C1c1ccccc1[N+](=O)[O-] [NIFEDIPINE] | 32% | – | – | – | – | – | – | –
4 | Cc1ccc2c(c1)c(CN1CCCCC1)cn2Cc1cccc([N+](=O)[O-])c1 | 90% | – | Non-Toxic | 3 µM | 22% | 67% | – | –
5 | CC12CC3CC(C)(C1)CC(N)(C3)C2 | – | – | – | – | 41% | – | – | –
6 | Cc1ccc2c(c1)c(CN1CCCCC1)cn2Cc1ccc(F)cc1 | 79% | Active | Non-Toxic | 4.8 µM | 34% | 67% | – | 93%
7 | Cc1ccc2c(c1)c(CN1CCCCC1)cn2Cc1ccc(Cl)cc1 | 95% | Active | Non-Toxic | 3 µM | 52% | 67% | Toxic | –
8 | Cc1ccc2c(c1)c(CN1CCCCC1)cn2Cc1ccccc1 | 87% | Active | – | 3.4 µM | 42% | 73% | – | –
9 | Cc1ccc2c(c1)c(CN1CCCCC1)cn2Cc1ccccc1[N+](=O)[O-] | 90% | – | Non-Toxic | 1.8 µM | 24% | 70% | – | –

Reference: ChEMBL document CHEMBL4219228, “Substituent effect of N-benzylated gramine derivatives that prevent the PP2A inhibition and dissipate the neuronal Ca2+ overload, as a multitarget strategy for the treatment of Alzheimer's disease” (Bioorg Med Chem, 2018)
